{"data": "Published values collected from several papers", "target": "Calcium/calmodulin-dependent protein kinase type 1 (CAMK1, Homo sapiens, UniProt Q14012)", "note": "Lines come from different studies, so protocols differ."}
{"Structure (SMILES)": "CC#CC(=O)N1CCC[C@H]1c1nc(-c2ccc(C(=O)Nc3ccccn3)cc2)c2c(N)nccn12", "test": "enzyme activity, inhibitor", "setting": "1 µM", "measurement": "inhibition", "result": "26%"}
{"Structure (SMILES)": "COc1ccc2oc(-c3ccc4nc(N)oc4c3)c/c(=N\\c3ccccc3NC(=O)CCN)c2c1", "test": "binding", "setting": "1 µM", "measurement": "remaining binding", "result": "70%"}
{"Structure (SMILES)": "C[C@H]1CC[C@H](n2c3cnccc3c3cnc(Nc4ccc5c(n4)CCN(C(=O)CO)C5)nc32)CC1", "test": "cell-free assay", "setting": "1 µM", "measurement": "remaining signal", "result": "45%"}
{"Structure (SMILES)": "CCCCC(=O)Nc1ccc(-c2ccc3ncn(CCC)c(=O)c3c2)cn1", "test": "binding, competition with immobilised ligand", "setting": "0.5 µM", "measurement": "remaining binding", "result": "88%"}
{"Structure (SMILES)": "Cc1ccc(NC(=O)c2ccnc(C(F)(F)F)c2)cc1-c1cc(OCCO)nc(N2CCOCC2)c1", "test": "binding", "setting": "1 µM", "measurement": "remaining binding", "result": "100%"}
{"Structure (SMILES)": "C1=C/COCc2cc(ccc2OCCN2CCCC2)Nc2nccc(n2)-c2cccc(c2)COC/1", "test": "binding", "setting": "0.1 µM", "measurement": "remaining binding", "result": "65%"}
{"Structure (SMILES)": "Cc1cc(O)c(-c2ccc([C@@H](C)CN(C)C)cc2)c2c1[nH]c(=O)c1sccc12", "test": "cell-free assay, inhibitor", "setting": "0.1 µM, lysate", "measurement": "inhibition", "result": "2.27%"}
{"Structure (SMILES)": "C=CC(=O)N1CCC([C@@H]2CCNc3c(C(N)=O)c(-c4ccc(Oc5ccccc5)cc4)nn32)CC1", "test": "enzyme activity, inhibitor", "setting": "1 µM", "measurement": "inhibition", "result": "7%"}
